# In ChEMBL document CHEMBL1129622, “Synthesis of non-nucleoside analogs of toyocamycin, sangivamycin, and thiosangivamycin: the effect of certain 4- and 4,6-substituents on the antiviral activity of pyrrolo[2,3-d]pyrimidines” (J Med Chem, 1996):
# Tests used:
# Human betaherpesvirus 5 [1] = experiment: Antiviral activity against human cytomegalovirus by plaque reduction assay; assay type: functional, organism-based
# Method in brief: (§1)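 Plaque reduction in HFF monolayers (MEM(E), 10% FBS) infected with a 0.2 mL inoculum of ca. 100 PFU HCMV Towne strain. Compounds were dissolved in the overlay medium. IC50 from linear regression of percent inhibition against log concentration, average of two or more experiments. Ganciclovir positive control.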
# HFF = experiment: Cytotoxicity produced in human foreskin fibroblasts (HFF) cells estimated by visual scoring of cells unaffected by virus infection.; assay type: ADME, cell-based
# Method in brief: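 Uninfected HFF cells in the HCMV plaque-reduction plates were examined at 35-fold magnification on the day of plaque staining. Drug-induced cytopathology was scored 0–4. IC50 from regression of percent inhibition against log concentration, average of two or more experiments.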
# Human betaherpesvirus 5 [2] = experiment: Antiviral activity against human cytomegalo virus using ELISA; assay type: functional, organism-based
# Method in brief: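 HCMV (Towne strain, plaque-purified isolate P0) measured by enzyme immunoassay in MRC-5 human embryonic lung cells grown in MEM(E) with 10% FBS. IC50 from linear regression of percent inhibition against log concentration, averaged over two or more experiments. Ganciclovir positive control.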
# KB = experiment: Cytotoxicity (growth inhibition) against human epidermoid oral carcinoma KB cell line.; assay type: functional, cell-based
# Method in brief: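 KB cells grown in MEM(H) with 10% calf serum. Cytotoxicity measured by a staining method. IC50 from linear regression of percent inhibition against log drug concentration, average of two or more experiments.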
# Human alphaherpesvirus 1 [3] = experiment: Antiviral activity against herpes simplex virus using ELISA; assay type: functional, organism-based
# [4] = Half life was determined; assay type: ADME
# Human alphaherpesvirus 1 [5] = experiment: Antiviral activity against herpes simplex virus type 1 using ELISA; assay type: functional, organism-based
# Human betaherpesvirus 5 [6] = experiment: Antiviral activity against human cytomegalovirus (HCMV) in plaque reduction assay; assay type: functional, organism-based; method in brief: as §1
# Human alphaherpesvirus 1 [7] = experiment: Inhibitory concentration against HSV-1; assay type: functional, organism-based
SMILES,IC50 (Human betaherpesvirus 5 [1]) [µM],IC50 (HFF) [µM],IC50 (KB) [µM],also measured
CCOCn1cc(C(=N)S)c2c(OCC)ncnc21,> 100,–,–,–
CCOCn1c(N)c(C(N)=O)c2c(N)ncnc21,> 100,> 100,> 100,IC50 (Human betaherpesvirus 5 [2]): > 100 µM
CCOCn1c(N)c(C#N)c2c(N)ncnc21,7.2,> 100,138,IC50 (Human alphaherpesvirus 1 [3]): 68 µM; IC50 (Human betaherpesvirus 5 [2]): 12 µM
NC(=S)c1c(N)n(COCc2ccccc2)c2ncnc(N)c12,16,> 100,225,IC50 (Human alphaherpesvirus 1 [3]): 60 µM; IC50 (Human betaherpesvirus 5 [2]): 19 µM
CCOCn1cc(C(=N)S)c2c(O)ncnc21,> 100,–,–,–
COCCOCn1c(N(C)C)c(C#N)c2c(N)ncnc21,> 100,> 100,> 100,IC50 (Human alphaherpesvirus 1 [3]): > 100 µM
CCOc1ncnc2c1c(C#N)cn2COCCOC,> 100,–,–,–
COCCOCn1cc(C(N)=S)c2c(N)ncnc21,1.3,> 100,–,–
CCNc1ncnc2c1c(C(=N)S)cn2COCCOC,> 100,–,–,–
CCNc1ncnc2c1c(C#N)cn2COCC,> 100,–,–,–
COCCOCn1c(Br)c(C#N)c2c(N)ncnc21,> 100,> 100,> 100,–
CNc1ncnc2c1c(C#N)cn2COCCOC,> 100,–,–,–
CCOCn1cc(C#N)c2c(N(C)C)ncnc21,> 100,–,–,–
COCCOCn1cc(C(=N)S)c2c(N(C)C)ncnc21,> 100,–,–,T1/2 [4]: 150 h
Cc1cccc(Cn2c(N)c(C#N)c3c(N)ncnc32)c1,–,100,> 100,IC50 (Human alphaherpesvirus 1 [5]): > 100 µM; IC50 (Human betaherpesvirus 5 [6]): 32 µM
CNc1ncnc2c1c(C(=N)S)cn2COCCOC,20,–,–,IC50 (Human alphaherpesvirus 1 [7]): 30 µM
COCCOCn1cc(C#N)c2c(Cl)ncnc21,> 100,–,–,–
CCOCn1c(Br)c(C#N)c2c(N)ncnc21,> 100,> 100,> 100,–
COCCOCn1cc(C#N)c2c(N)ncnc21,–,> 100,> 100,IC50 (Human alphaherpesvirus 1 [3]): > 100 µM
NC(=O)c1c(N)n(COCc2ccccc2)c2ncnc(N)c12,> 100,> 100,> 100,IC50 (Human betaherpesvirus 5 [2]): > 100 µM

SMILES,IC50 (Human betaherpesvirus 5 [1]) [µM],IC50 (HFF) [µM],IC50 (KB) [µM],also measured
C=CCn1c(N)c(C#N)c2c(N)ncnc21,–,100,> 100,IC50 (Human alphaherpesvirus 1 [5]): 40 µM; IC50 (Human betaherpesvirus 5 [6]): 1.9 µM
CNc1c(C#N)c2c(N)ncnc2n1COCCOC,> 100,> 100,> 100,IC50 (Human alphaherpesvirus 1 [3]): > 100 µM
COCCOCn1cc(C#N)c2cncnc21,> 100,–,–,–
COCCOCn1cc(C(=N)S)c2c(OC)ncnc21,> 100,–,–,–
N#Cc1c(N)n(COCc2ccccc2)c2ncnc(N)c12,2.8,> 100,118,IC50 (Human alphaherpesvirus 1 [3]): 12.5 µM; IC50 (Human betaherpesvirus 5 [2]): 9 µM
COCCOCn1c(N)c(C#N)c2c(N)ncnc21,8.2,> 100,210,IC50 (Human alphaherpesvirus 1 [3]): > 100 µM; IC50 (Human betaherpesvirus 5 [2]): 9 µM
N#Cc1c(N)n(Cc2ccccc2)c2ncnc(N)c12,–,100,34,IC50 (Human alphaherpesvirus 1 [5]): 10 µM; IC50 (Human betaherpesvirus 5 [6]): 3.3 µM
COCCOCn1cc(C#N)c2c(S)ncnc21,> 100,–,–,–
COCCOCn1c(N)c(C(N)=S)c2c(N)ncnc21,5,> 100,> 320,IC50 (Human alphaherpesvirus 1 [3]): 100 µM; IC50 (Human betaherpesvirus 5 [2]): 20 µM
CCOCn1cc(C(=N)S)c2c(OC)ncnc21,> 100,–,–,–
CCOCn1cc(C#N)c2cncnc21,> 100,–,–,–
CCCn1c(N)c(C#N)c2c(N)ncnc21,–,100,15,IC50 (Human alphaherpesvirus 1 [5]): 2.5 µM; IC50 (Human betaherpesvirus 5 [6]): 0.5 µM
CCOCn1c(N)c(C(=N)S)c2c(N)ncnc21,16,> 100,> 320,IC50 (Human alphaherpesvirus 1 [3]): 100 µM; IC50 (Human betaherpesvirus 5 [2]): 45 µM
CCOCn1cc(C(=N)S)c2cncnc21,> 100,–,–,–
Nc1nc2c(ncn2COCCO)c(=O)[nH]1 [ACYCLOVIR],> 100,> 100,> 100,–
Cc1ccc(Cn2c(N)c(C#N)c3c(N)ncnc32)cc1,–,32,> 100,IC50 (Human alphaherpesvirus 1 [5]): 60 µM; IC50 (Human betaherpesvirus 5 [6]): 0.3 µM
N#Cc1c(Br)n(COCc2ccccc2)c2ncnc(N)c12,> 100,> 100,> 100,–
CCOCn1cc(C#N)c2c(OCC)ncnc21,> 100,–,–,–
COCCOCn1cc(C#N)c2c(O)ncnc21,> 100,–,–,–
COc1ccc(Cn2c(N)c(C#N)c3c(N)ncnc32)cc1,–,100,50,IC50 (Human alphaherpesvirus 1 [5]): 10 µM; IC50 (Human betaherpesvirus 5 [6]): 9 µM

SMILES,IC50 (Human betaherpesvirus 5 [1]) [µM],IC50 (HFF) [µM],IC50 (KB) [µM],also measured
COCCOCn1cc(C(=N)S)c2c(S)ncnc21,> 100,–,–,–
CCOCn1cc(C#N)c2c(Cl)ncnc21,> 100,–,–,–
CCNc1ncnc2c1c(C(=N)S)cn2COCC,> 100,–,–,–
CCOCn1cc(C(=N)S)c2c(N(C)C)ncnc21,> 100,–,–,–
COCCOCn1cc(C(=N)S)c2c(O)ncnc21,> 100,–,–,–
COCCOCn1cc(C#N)c2c(OC)ncnc21,> 100,–,–,–
CCOCn1cc(C(=N)S)c2c(N)ncnc21,–,> 32,60,–
CCOCn1cc(C#N)c2c(OC)ncnc21,> 100,–,–,–
COCCOCn1cc(C#N)c2c(N(C)C)ncnc21,> 100,–,–,–
CCOCn1cc(C(=N)S)c2c(NC)ncnc21,20,–,–,–
Nc1nc2c(ncn2COC(CO)CO)c(=O)[nH]1 [GANCICLOVIR],–,> 100,> 320,IC50 (Human betaherpesvirus 5 [2]): 2.2 µM
CCOCn1cc(C#N)c2c(N)ncnc21,> 100,> 100,> 100,–
CCNc1ncnc2c1c(C#N)cn2COCCOC,> 100,–,–,–
CCOCn1cc(C#N)c2c(O)ncnc21,> 100,–,–,–
COCCOCn1c(N)c(C(N)=O)c2c(N)ncnc21,> 100,> 100,> 100,IC50 (Human betaherpesvirus 5 [2]): > 100 µM
COCCOCn1cc(C(=N)S)c2cncnc21,> 100,–,–,–
CCOCn1cc(C#N)c2c(NC)ncnc21,> 100,–,–,–
CCOCn1cc(C#N)c2c(S)ncnc21,> 100,–,–,–
